# Columns and labels:
# Streptococcus pneumoniae [1] = assay: AUC/MIC ratio of Streptococcus pneumoniae 1293 infected neutropenic mouse thigh infection model at 1.28 mg/kg, ip administered every 72 hrs by 1-log killing experiment; type: functional; conditions: route intraperitoneal
# Staphylococcus aureus [2] = assay: AUC/MIC ratio of methicillin-resistant Staphylococcus aureus infected neutropenic mouse thigh infection model at 85 mg/kg, ip administered every 72 hrs by 2-log killing experiment; type: functional; conditions: route intraperitoneal
# Staphylococcus aureus [3] = assay: AUC/MIC ratio of Staphylococcus aureus Smith infected neutropenic mouse thigh infection model at 95 mg/kg, ip administered every 72 hrs by 1-log killing experiment; type: functional; conditions: route intraperitoneal
# Streptococcus pneumoniae [4] = assay: AUC/MIC ratio of Streptococcus pneumoniae ATCC 10813 infected neutropenic mouse thigh infection model at 1.34 mg/kg, ip administered every 24 hrs by static effect experiment; type: functional; conditions: route intraperitoneal
# Staphylococcus aureus [5] = assay: AUC/MBC ratio of Staphylococcus aureus Smith infected neutropenic mouse thigh infection model at 59 mg/kg, ip administered every 72 hrs by static effect experiment; type: functional; conditions: route intraperitoneal
# Streptococcus pneumoniae [6] = assay: AUC/MIC ratio of Streptococcus pneumoniae 1199 infected neutropenic mouse thigh infection model at 0.99 mg/kg, ip administered every 72 hrs by 2-log killing experiment; type: functional; conditions: route intraperitoneal
# Staphylococcus aureus [7] = assay: AUC/MBC ratio of Staphylococcus aureus Smith infected neutropenic mouse thigh infection model at 50.7 mg/kg, ip administered every 24 hrs by 1-log killing experiment; type: functional; conditions: route intraperitoneal
# Streptococcus pneumoniae [8] = assay: Bactericidal activity in Streptococcus pneumoniae ATCC 10813 infected neutropenic mouse thigh infection model assessed as drug level causing 2-log reduction of bacterial count at 4.13 mg/kg/6days; type: functional
# [9] = Half life in bacterial pathogen-infected neutropenic Swiss ICR mouse thigh infection model at 40 mg/kg, ip; type: ADME, organism-based; set-up: dose 40 mg/kg, route intraperitoneal; conditions: in vivo
# How it was run: (§1)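 Thigh-infected neutropenic mice received single intraperitoneal doses (2.5, 5, 10, 20, 40, 80 mg/kg; 0.2 ml/dose). Blood was drawn by retroorbital aspiration from groups of three mice at 0.5, 1, 2, 4, 6, 24, 48, 72 and 96 h. Plasma levels were measured by microbiologic assay with Bacillus subtilis (detection limit 0.10 mg/liter). Noncompartmental analysis was used: half-life by linear least-squares regression, AUC by trapezoidal rule.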
# Staphylococcus aureus [10] = assay: AUC/MBC ratio of Staphylococcus aureus ATCC 25923 infected neutropenic mouse thigh infection model at 60 mg/kg, ip administered every 24 hrs by 2-log killing experiment; type: functional; conditions: route intraperitoneal
# Staphylococcus aureus [11] = assay: AUC/MBC ratio of Staphylococcus aureus 31005 infected neutropenic mouse thigh infection model at 49.3 mg/kg, ip administered every 24 hrs by static effect experiment; type: functional; conditions: route intraperitoneal
# Streptococcus pneumoniae [12] = assay: Bactericidal activity in Streptococcus pneumoniae ATCC 10813 infected non-neutropenic mouse thigh infection model assessed as drug level causing 2-log reduction of bacterial count at 2.03 mg/kg/6days; type: functional
# Staphylococcus aureus [13] = assay: AUC/MBC ratio of Staphylococcus aureus Smith infected neutropenic mouse thigh infection model at 148 mg/kg, ip administered every 72 hrs by 2-log killing experiment; type: functional; conditions: route intraperitoneal
# Streptococcus pneumoniae [14] = assay: AUC/MIC ratio of Streptococcus pneumoniae 1396 infected neutropenic mouse thigh infection model at 0.52 mg/kg, ip administered every 72 hrs by static effect experiment; type: functional; conditions: route intraperitoneal
# Streptococcus pneumoniae [15] = assay: Bactericidal activity in Streptococcus pneumoniae ATCC 10813 infected non-neutropenic mouse thigh infection model assessed as drug level causing 1-log reduction of bacterial count at 2.03 mg/kg/6days; type: functional
# Staphylococcus aureus [16] = assay: AUC/MIC ratio of methicillin-resistant Staphylococcus aureus infected neutropenic mouse thigh infection model at 37.7 mg/kg, ip administered every 24 hrs by static effect experiment; type: functional; conditions: route intraperitoneal
# Staphylococcus aureus [17] = assay: AUC/MIC ratio of Staphylococcus aureus Smith infected neutropenic mouse thigh infection model at 148 mg/kg, ip administered every 72 hrs by 2-log killing experiment; type: functional; conditions: route intraperitoneal
# Staphylococcus aureus [18] = assay: Bactericidal activity against […] Staphylococcus aureus ATCC 29213 infected neutropenic Swiss ICR mouse thigh infection model assessed as drug level causing 1-log reduction of bacterial count at 10 mg/kg, ip dosed every 72 hrs; type: functional; conditions: route intraperitoneal
# How it was run: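 Neutropenic thigh-infected mice were treated ip starting 2 h post-infection for 144 h, with doses given q24h or q72h. Thigh CFU were fitted to a sigmoid Hill Emax model by nonlinear least squares. The dose giving a 1-log10 reduction versus start-of-therapy counts was derived from the fit, together with the free-drug 24-h AUC/MIC.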
# Streptococcus pneumoniae [19] = assay: AUC/MIC ratio of Streptococcus pneumoniae 1293 infected neutropenic mouse thigh infection model at 0.44 mg/kg, ip administered every 24 hrs by static effect experiment; type: functional; conditions: route intraperitoneal
# Streptococcus pneumoniae [20] = assay: Bactericidal activity against penicillin-susceptible Streptococcus pneumoniae ATCC 10813 infected neutropenic Swiss ICR mouse thigh infection model assessed as drug level causing 1-log reduction of bacterial count at 1.34 mg/kg, ip dosed every 24 hrs; type: functional; conditions: route intraperitoneal
# Streptococcus pneumoniae [21] = assay: AUC/MIC ratio of Streptococcus pneumoniae 1199 infected neutropenic mouse thigh infection model at 0.57 mg/kg, ip administered every 24 hrs by 2-log killing experiment; type: functional; conditions: route intraperitoneal
# Staphylococcus aureus [22] = assay: Antibacterial activity against Staphylococcus aureus ATCC 25923 in presence of 95% mouse serum; type: functional
# How it was run: (§2)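 MIC determined in broth, heat-treated (100°C, 30 min) 95% mouse serum, and 95% mouse serum ultrafiltrate, using arithmetic dilutions of 0.02 mg/liter per tube. Protein binding estimated as (MIC in 95% serum − MIC in ultrafiltrate)/MIC in 95% serum.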
# Staphylococcus aureus [23] = assay: AUC/MIC ratio of Staphylococcus aureus ATCC 25923 infected neutropenic mouse thigh infection model at 60 mg/kg, ip administered every 24 hrs by 2-log killing experiment; type: functional; conditions: route intraperitoneal
# Staphylococcus aureus [24] = assay: Antibacterial activity against Staphylococcus aureus ATCC 25923 in presence of 95% mouse serum ultrafiltrate; type: functional; how it was run: as §2
# Streptococcus pneumoniae [25] = assay: Bactericidal activity against penicillin-susceptible Streptococcus pneumoniae ATCC 10813 infected neutropenic Swiss ICR mouse thigh infection model assessed as drug level causing 2-log reduction of bacterial count at 2.3 mg/kg, ip dosed every 12 hrs; type: functional; conditions: route intraperitoneal
# How it was run: (§3)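 Neutropenic mice (cyclophosphamide ip 150 mg/kg day −4, 100 mg/kg day −1, then every 48 h) received 0.1 ml log-phase inoculum per thigh under halothane. Intraperitoneal dalbavancin started 2 h later and was given for 6 days at q12h, q24h, q36h or q72h, two mice per regimen. Thigh CFU were counted at 144 h. Endpoint doses relative to start-of-therapy counts came from Hill-model nonlinear regression and are expressed per 24 h.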
# Streptococcus pneumoniae [26] = assay: Bactericidal activity against penicillin-susceptible Streptococcus pneumoniae ATCC 10813 infected neutropenic Swiss ICR mouse thigh infection model assessed as drug level causing 2-log reduction of bacterial count at 0.71 mg/kg, ip dosed every 72 hrs; type: functional; conditions: route intraperitoneal; how it was run: as §3
# [27] = AUC in bacterial pathogen-infected neutropenic Swiss ICR mouse thigh infection model at 40 mg/kg, ip; type: ADME, organism-based; set-up: dose 40 mg/kg, route intraperitoneal; conditions: in vivo; how it was run: as §1
# [28] = Cmax in bacterial pathogen-infected neutropenic Swiss ICR mouse thigh infection model at 5 mg/kg, ip; type: ADME, organism-based; set-up: dose 5 mg/kg, route intraperitoneal; conditions: in vivo; how it was run: as §1
# Streptococcus pneumoniae [29] = assay: AUC/MIC ratio of Streptococcus pneumoniae 1325 infected neutropenic mouse thigh infection model at 1.73 mg/kg, ip administered every 24 hrs by 2-log killing experiment; type: functional; conditions: route intraperitoneal
# Staphylococcus aureus [30] = assay: AUC/MBC ratio of Staphylococcus aureus ATCC 25923 infected neutropenic mouse thigh infection model at 51.2 mg/kg, ip administered every 24 hrs by 1-log killing experiment; type: functional; conditions: route intraperitoneal
compound,measurement,setting,value
CN[C@H]1C(=O)N[C@@H]2Cc3ccc(cc3)Oc3cc4cc(c3O[C@@H]3O[C@H](C(=O)O)[C@@H](O)[C@H](O)[C@H]3NC(=O)CCCCCCCCC(C)C)Oc3ccc(cc3Cl)[C@@H](O)[C@@H]3NC(=O)[C@H](NC(=O)[C@@H]4NC(=O)[C@@H](NC2=O)c2cc(cc(O)c2Cl)Oc2cc1ccc2O)c1ccc(O)c(c1)-c1c(O[C@H]2O[C@H](CO)[C@@H](O)[C@H](O)[C@@H]2O)cc(O)cc1[C@@H](C(=O)NCCCN(C)C)NC3=O [DALBAVANCIN],RatioAUC/MIC,Streptococcus pneumoniae [1],18
same,RatioAUC/MIC,Staphylococcus aureus [2],292
same,RatioAUC/MIC,Staphylococcus aureus [3],163
same,RatioAUC/MIC,Streptococcus pneumoniae [4],7.5
same,Ratio,Staphylococcus aureus [5],46.1
same,RatioAUC/MIC,Streptococcus pneumoniae [6],35.3
same,Ratio,Staphylococcus aureus [7],119
same,Activity,Streptococcus pneumoniae [8],4.62
same,half-life,[9],10.4 h
same,Ratio,Staphylococcus aureus [10],69.3
same,Ratio,Staphylococcus aureus [11],242
same,Activity,Streptococcus pneumoniae [12],2.66
same,Ratio,Staphylococcus aureus [13],122
same,RatioAUC/MIC,Streptococcus pneumoniae [14],4
same,Activity,Streptococcus pneumoniae [15],2.35
same,RatioAUC/MIC,Staphylococcus aureus [16],374
same,RatioAUC/MIC,Staphylococcus aureus [17],254
same,Activity,Staphylococcus aureus [18],31
same,RatioAUC/MIC,Streptococcus pneumoniae [19],17.4
same,Activity,Streptococcus pneumoniae [20],1.54
same,RatioAUC/MIC,Streptococcus pneumoniae [21],22.7
same,MIC,Staphylococcus aureus [22],32 µg/mL
same,RatioAUC/MIC,Staphylococcus aureus [23],289
same,MIC,Staphylococcus aureus [24],0.5 µg/mL
same,Activity,Streptococcus pneumoniae [25],3.5
same,Activity,Streptococcus pneumoniae [26],0.82
same,AUC,[27],10600 µg·h/mL
same,Cmax,[28],29000 ng/mL
same,RatioAUC/MIC,Streptococcus pneumoniae [29],34.5
same,Ratio,Staphylococcus aureus [30],60
